High-throughput results deposited in PubChem BioAssay by several laboratories.
Most compounds without a hit are left out; they make up all but 3.6% or so of the library.
HSF1 inh = HSF1 inhibition; NIH3T3-HGL HSE-luciferase, MG132-induced, luminescence 8 h; active compounds read low; activity change, negative = inhibition, % at 7.5 µM (by protocol); hit rate 0.77% among 300,000; AID 2098;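 active = more than half of replicate wells show activity change below -50%, luminescence cut by over half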;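 note: luciferase reports HSF-1 transcriptional activity via heat shock element; 0% = median of DMSO wells and -100% = zero luminescence signal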
PolyA inhibitor = inhibitors of polyadenylation in S. cerevisiae. S. cerevisiae SKY197-pL101 polyadenylation reporter, beta-gal luminescence; efflux-impaired pdr1/pdr3 knockout yeast; score 100 = 6 SD above DMSO. activity score, % at 12 µM. hit rate 0.02% among 300,000;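 active = lowest replicate activity score at least 50, where 100 means six control SD above control mean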;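 note: yeast exposed to compound for 9 h at 30 °C; higher score means more reporter readthrough which indicates perturbed polyadenylation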
STAT3 activator = increases IL-6 driven STAT3 reporter signal. hit rate 0.91% among 190,000. U3A cells, IL-6 STAT3-luciferase reporter, luminescence; 100% = signal with IL-6 EC80 alone. activation (% of control), % at 5.6 µM;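 active = activation above the screen-wide mean of compound activation plus 3 SD, cut at about 130% in these data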;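 note: 0% = background luminescence of wells with medium and substrate only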
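system = STAT3-luciferase reporter U3A cells | reagent = IL-6 stimulus at 33 ng/mL final | timing = 1 h compound pre-exposure, 6 h IL-6 stimulation, 37 °C | measured by = luminescence | evaluation = % activation versus median of IL-6-stimulated wells | control set = IL-6-only wells as 100% reference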
PERK inhibitor = blocks human PERK kinase; hit rate 0.17% among 220,000; AID 1416; CHO PERK-DD fusion, SEAP luminescence translation reporter; inhibition, % at 5.6 µM;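 active = inhibition above the mean inhibition of all tested compounds plus 3 SD, set separately per screening campaign, cut at about 2.9% in these data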;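 note: PERK kinase domain activated by AP20187 dimerizer at 100 nM; 0% = DMSO with dimerizer and 100% = rapamycin at 8.4 µM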
AHR act = activates the human aryl hydrocarbon receptor | P35869 | AHR-responsive luciferase reporter cells, luminescence | activation, % at 5 µM | hit rate 2.5% among 320,000 | AID 2796; in the data active = activation above about 47%;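 note: 0% = vehicle wells and 100% = reference agonist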
Hsp70 act = transcriptional activators of Hsp70. hit rate 0.04% among 200,000. activation, % at 10 µM. HeLa Hsp70 promoter luciferase reporter, luminescence; scaled: vehicle 0, proteasome-inhibitor control 100%;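 active = activation above the mean across all tested compounds plus 3 SD, cutoff set per campaign, cut at about 5.5% in these data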;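 note: 100% = MG132 at 30 µM as the positive control and 0% = DMSO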
Active calls of the source: *; u = inconclusive; x = not tested or not shown.

SMILES	HSF1 inh	PolyA inhibitor	STAT3 activator	PERK inhibitor	AHR act	Hsp70 act
Cc1cc(C(=O)Nc2cc(C(F)(F)F)ccc2N2CCOCC2)no1	-3.1	-27.3	x	x	-7.2	x
O=C(O)CCC1(C(=O)O)OCCc2ccccc21 (stereo unspecified)	-66.7*	12.3	102.1	0.3	0.6	-0.3
Cc1nnc(SCC(=O)NC2CC2)s1	1.4	-1.2	x	x	-3.2	x
Cc1ccc(C)c(NC(=O)CCN2C(=O)[C@@H]3Cc4ccccc4CN3C2=O)c1	4.6	8.0	x	x	-4.0	x
CC(CCc1ccccc1)NC(=O)c1cccc([N+](=O)[O-])c1 (stereo unspecified)	-52.5*	-17.0	104.5	0.0	3.1	-0.1
COc1ccc(N(C)C(=O)c2oc(=O)c3ccccc3c2-c2ccccc2)c(OC)c1	-79.1*	-19.9	x	-2.1	0.2	x
COc1ccccc1C(=O)Nc1ccc(Oc2ncnc3sc(-c4ccccc4)cc23)cc1	-3.4	0.7	96.4	1.3	79.7*	0.1
COc1ccc(-c2nc3ncccn3c2Br)cc1	13.0	-1.5	87.6	2.6	29.4	0.2
O=C(N/N=C\c1ccc(Cl)s1)c1ccc(Cn2cccn2)o1	2.1	-7.5	104.6	0.4	73.0*	0.1
Cc1ccc(NC(=O)c2cc(C)nc3ccccc23)cc1	6.7	21.5	x	x	67.5*	x
COC(=O)c1cc2occc2n1Cc1nc(-c2ccc(Cl)cc2)oc1C	0.3	-0.4	88.9	0.9	8.2	0.0
Cc1ccc2nc(SCC(=O)c3cc(C)n(C)c3C)[nH]c2c1	5.0	14.6	84.3	-0.6	51.7*	-0.1
Cc1cccc(/C=C/c2nc3ccccc3c(=O)[nH]2)c1	13.8	-15.9	68.0	-0.2	-4.3	0.1
Brc1ccc2c(c1)C(c1cccs1)=NNC(c1cccnc1)=N2	9.0	-10.5	88.4	-0.8	91.8*	-0.1
COc1ccc(-c2cc(C(F)(F)F)c3c(n2)sc2c(O)cc(=O)[nH]c23)c(OC)c1	-5.7	2.1	102.1	0.8	69.8*	-0.5
O=C(N/N=C/c1c[nH]c2ccc(Br)cc12)c1ccncc1	6.9	10.5	75.7	0.9	73.5*	0.0
S=C(NNC(=S)Nc1ccccc1)Nc1ccccc1	18.9	-10.4	x	x	2.5	x
O=C(NCc1ccccc1)c1csc(-c2cccnc2)n1	-22.4	10.8	x	0.4	66.6*	x
O=C(CCC(=O)c1ccc(F)cc1)NCC1(N2CCCCC2)CCCCC1	x	x	x	x	2.6	x
CC(C)(C)c1ccc(N2C(=O)Cc3c2nc(N)c(C#N)c3N)cc1	-4.5	15.7	117.0	-0.4	75.5*	-0.3
COCCn1c(=O)[nH]c2cc(C(=O)NC3CCCCCC3)ccc2c1=O	-72.4*	-9.9	102.1	1.0	2.2	0.1
CC(OCC(O)CN(C)Cc1nc2ccccc2c(=O)[nH]1)c1ccc(Cl)cc1 (stereo unspecified)	2.7	-10.1	101.7	0.2	2.5	-0.2
Cc1ccccc1OCC(=O)N/N=C1\CCOc2c(C)cccc21	-2.2	-7.8	94.7	1.5	1.3	-0.2
COc1ccc(N(C)C(=O)Cn2c(=O)oc3ccccc32)c(OC)c1	-8.7	5.9	x	x	2.2	x
Cc1ccnc(N(C(=O)c2cccs2)C(=O)c2cccs2)c1	14.4	-6.4	99.2	1.1	49.7*	0.6
SMILES	HSF1 inh	PolyA inhibitor	STAT3 activator	PERK inhibitor	AHR act	Hsp70 act
Cc1cc(C(=O)CSc2nc3ccc(Cl)cc3[nH]2)c(C)n1C	12.3	3.3	83.4	0.9	78.5*	0.4
Cc1nc2nc(SCc3ccccc3)[nH]n2c(=O)c1CCC(C)C	-4.3	-9.0	x	x	1.4	x
CC(=C\c1ccccc1)/C=C1/SC(=S)N(CCCC(=O)O)C1=O	-8.0	-7.5	x	x	x	x
O=C(COC(=O)/C=C/c1ccccc1)NC1CCS(=O)(=O)C1 (stereo unspecified)	x	x	x	x	-1.0	x
CNC(=O)CSc1nnc(-c2ccco2)n1-c1ccc(C)cc1	-8.7	13.6	108.3	0.8	-0.3	-0.1
CCCn1c(C(C)Nc2nc(-c3ccc(C)cc3)cs2)nc2cc(Cl)c(Cl)cc21 (stereo unspecified)	1.7	35.5	x	x	14.5	x
NNC(=O)c1cc2c(s1)-c1cc(Cl)ccc1SC2	-0.6	2.3	x	-1.0	64.3*	x
COCCn1nnnc1C(c1ccccc1OC)N1CCN(c2ccccc2)CC1 (stereo unspecified)	1.2	8.5	106.8	-1.3	66.9*	-0.1
Cn1c(Cl)nc2ccccc21	2.5	8.9	124.3	0.2	10.7	-0.5
CCOc1ccccc1NC(=O)c1ccc(NC(=O)C2CCCO2)cc1 (stereo unspecified)	-3.0	-7.9	x	x	41.2	x
CCn1c(SCC(=O)NCC2CCCO2)nnc1-c1ccccc1OC (stereo unspecified)	x	x	x	x	4.3	x
COc1ccc(/C=N/NC(=O)c2cc(-c3ccc4c(c3)OCO4)n[nH]2)cc1OC	3.8	4.8	108.8	0.7	72.6*	-0.3
O=C(Nc1ccccc1Cl)c1ccccc1Oc1ccc(C(F)(F)F)cc1[N+](=O)[O-]	6.9	-0.1	106.0	-0.5	74.8*	-0.6
CSc1nc2ccc(NC(=O)c3ccco3)cc2s1	20.7	-11.4	90.0	0.1	22.9	-0.1
Oc1ccc(/C=N/NC(=S)N/N=C/c2ccc(O)cc2)cc1	0.6	-4.9	94.0	0.7	8.9	-0.3
O=C(NCCN1CCOCC1)c1cccn2c(=O)c3c4c(sc3nc12)CCCC4	-5.6	-5.5	x	-1.0	53.9*	x
CCCC(=O)Nc1cccc(Oc2nc(C)cc(C)c2C#N)c1	-6.4	7.7	100.3	-0.1	58.4*	-0.3
Cc1nn(CC(=O)N2CCN(c3ccccc3)CC2)c(=O)c2cccn12	2.6	-4.6	x	x	-1.8	x
CSc1nc(N)nc2c1ncn2CC(=O)NCC1CCCO1 (stereo unspecified)	x	x	x	x	0.1	x
CCc1ccc(NC(=S)Nc2ccc3[nH]c(=O)[nH]c3c2)cc1	-21.6	-9.1	x	3.0*	-0.1	x
O=c1c2cccnc2[nH]c(=S)n1CCCN1CCN(c2ccc(F)cc2)CC1	5.9	16.2	103.8	-1.0	21.6	-0.2
O=C(CSc1ccc(-c2cccnc2)nn1)c1ccc([N+](=O)[O-])cc1	6.8	u	99.7	-0.6	58.0*	-0.3
Cc1ccc2c(ccc[n+]2CC(=O)c2ccccc2)c1	-1.0	13.2	103.1	1.3	8.9	-0.3
C/C(=N/NS(=O)(=O)c1ccccc1)c1ccc(Cl)cc1	13.9	7.7	101.0	0.4	53.2*	-0.5
CCCCC[C@H](O)/C=C/[C@H]1CCC(=O)[C@@H]1CCCCCCC(=O)N1CCCCC1CO (stereo partly specified)	-0.1	6.6	x	x	0.3	x
SMILES	HSF1 inh	PolyA inhibitor	STAT3 activator	PERK inhibitor	AHR act	Hsp70 act
CC(/C=C1\SC(=O)N(CCCC(=O)O)C1=O)=C\c1ccccc1	-72.7*	18.1	31.1	1.1	-4.5	-0.7
O=C1CCC2S/C(=C/Nc3ccc(C(F)(F)F)cc3)C(=O)N12 (stereo unspecified)	-65.1*	-2.7	34.8	0.6	-6.3	-0.6
O=C(N/N=C/c1c[nH]c2ccccc12)c1ccn(Cc2ccc(Cl)cc2)n1	-7.5	-19.1	134.7*	-0.1	32.3	-0.3
COc1cc(OC)cc(C(=O)NNC(=O)CCC2CCCC2)c1	x	x	x	x	2.9	x
CCc1cccc(CC)c1NC(=O)C1SC(=Nc2ccccc2C)C(c2nc3ccccc3s2)=C1N (stereo unspecified)	5.5	12.5	112.8	-1.2	53.9*	-0.4
COc1ccc(OC)c(C(=O)Cn2c3[n+](c4ccc(C(F)(F)F)cc42)CCCCC3)c1	2.5	0.2	98.0	0.3	-0.6	-0.3
